The source made the active and inactive calls. No cut-off for these calls is given here.
Assays:
[1] = Absorption property of the compound in PBS containing 1% Cremophor EL/1,2-propanediol (10:3, v:v) system assessed as absorption coefficient by UV-visible spectrophotometric method; format: physicochemical; settings: buffer
Method in brief: (§1)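 Electronic absorption spectra recorded by UV-visible spectrophotometry at room temperature. Solvents were chloroform, isopropanol, acetonitrile, DMF, and PBS buffer containing 1% Cremophor EL/1,2-propanediol (10:3, v:v). Chloroform data were referenced to the non-halogenated parent dye.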

[2] = Dark toxicity in human HeLa cells assessed as reduction in cell viability after 3 hrs by MTT assay; format: cell-based
Method in brief: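 Compound was formulated with Cremophor EL/1,2-propanediol in PBS, filtered, and its concentration confirmed by UV-Vis. HeLa cells in DMEM with 10% FBS at 37 °C, 5% CO2 were seeded at 3×10^3 cells/well and adhered overnight. Cells were exposed to graded concentrations for 3 h without light, incubated 24 h, then MTT 0.5 mg/mL for 4 h; formazan dissolved in DMSO, A490 read.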

[3] = Induction of singlet oxygen generation in N,N-dimethylformamide assessed as relative rate of DPBF degradation to MB at 1 uM irradiated with 90 mW/cm2 halogen light; format: functional
Method in brief: (§2)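 Singlet oxygen generation measured with 1,3-diphenylisobenzofuran (DPBF) as scavenger. The decrease in DPBF absorbance at 411 nm was monitored over time during light irradiation, and the photodegradation rate was calculated.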

[4] = Emission property of the compound in chloroform assessed as maximum emission wavelength by fluorescence spectrophotometric method; format: physicochemical
Method in brief: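 Fluorescence spectrum recorded in chloroform by fluorescence spectrophotometer at room temperature.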

[5] = Stability of the compound in acetonitrile assessed as compound degradation under dark condition; format: physicochemical
[6] = Induction of singlet oxygen generation in PBS containing 1% Cremophor EL/1,2-propanediol (10:3, v:v) system assessed as relative rate of DPBF degradation to MB at 1 uM irradiated with 90 mW/cm2 halogen light; format: functional; method in brief: as §2
[7] = Photostability of the compound in acetonitrile assessed as compound degradation irradiated with 90 mW/cm2 light; format: physicochemical
[8] = Photostability of the compound in N,N-dimethylformamide assessed as compound degradation irradiated with 90 mW/cm2 light; format: physicochemical
[9] = Photostability of the compound in isopropanol assessed as compound degradation irradiated with 90 mW/cm2 light; format: physicochemical
[10] = Absorption property of the compound in chloroform assessed as hypsochromic shift by measuring maximum absorption wavelength by UV-visible spectrophotometric method; format: physicochemical; method in brief: as §1
[11] = Photostability of the compound in PBS containing 1% Cremophor EL/1,2-propanediol (10:3, v:v) system assessed as compound degradation irradiated with 90 mW/cm2 light; format: physicochemical; settings: buffer
SW480 = test: Phototoxicity against human SW480 cells assessed as reduction in cell viability preincubated for 3 hrs followed by 54 J/cm2 light irradiation and measured after 24 hrs by MTT assay; format: functional, cell-based; settings: SW480, light or radiation study
Method in brief: (§3)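 PS formulated in PBS containing Cremophor EL/1,2-propanediol (10:3, v:v) after THF removal, filtered, with concentration confirmed by UV-Vis. Cells were grown in DMEM with 10% FBS and seeded at 3×10^3 per well overnight. They were incubated with PS for 3 h, irradiated at λ > 590 nm, kept 24 h at 37 °C, then given MTT (0.5 mg/mL, 4 h) with DMSO solubilization and A490 read-out.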

[12] = Absorption property of the compound in acetonitrile assessed as absorption coefficient by UV-visible spectrophotometric method; format: physicochemical; method in brief: as §1
[13] = Absorption property of the compound in N,N-dimethylformamide assessed as absorption coefficient by UV-visible spectrophotometric method; format: physicochemical; method in brief: as §1
[14] = Absorption property of the compound in chloroform assessed as absorption coefficient by UV-visible spectrophotometric method; format: physicochemical; method in brief: as §1
[15] = Dark toxicity in human SW480 cells assessed as reduction in cell viability after 3 hrs by MTT assay; format: cell-based
MCF7 = test: Phototoxicity against human MCF7 cells assessed as reduction in cell viability preincubated for 3 hrs followed by 54 J/cm2 light irradiation and measured after 24 hrs by MTT assay; format: functional, cell-based; settings: MCF7, light or radiation study; method in brief: as §3
[16] = Induction of singlet oxygen generation in isopropanol assessed as relative rate of DPBF degradation to MB at 1 uM irradiated with 90 mW/cm2 halogen light; format: functional; method in brief: as §2
[17] = Dark toxicity in human MCF7 cells assessed as reduction in cell viability after 3 hrs by MTT assay; format: cell-based
[18] = Stability of the compound in PBS containing 1% Cremophor EL/1,2-propanediol (10:3, v:v) system assessed as compound degradation under dark condition; format: physicochemical; settings: buffer
[19] = Absorption property of the compound in isopropanol assessed as absorption coefficient by UV-visible spectrophotometric method; format: physicochemical; method in brief: as §1
HeLa [20] = test: Phototoxicity against human HeLa cells assessed as reduction in cell viability preincubated for 3 hrs followed by 54 J/cm2 light irradiation and measured after 24 hrs by MTT assay; format: functional, cell-based; settings: light or radiation study; method in brief: as §3
[21] = Toxicity in human HeLa cells xenografted Balb/c nu/nu mouse assessed as body weight loss at 2 mg/kg, iv pretreated for 15 mins followed by 54 J/cm2 light irradiation for 10 mins and measured for 24 days; format: organism-based; settings: in vivo, 0.25 h
Method in brief: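 Female Balb/c nu/nu mice (18-22 g) carried subcutaneous HeLa cells (about 5×10^6, right back) and were treated on day 7 at a tumor volume of 80-100 mm³. Five mice per group received a tail-vein dose; saline controls were also irradiated. Fifteen minutes later the tumor was irradiated once with a 75 W halogen lamp (590 nm cut-on, 90 mW/cm², 10 min), without anaesthesia. Body weight was recorded every other day.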

HeLa [22] = test: Antitumor activity against human HeLa cells xenografted in Balb/c nu/nu mouse assessed as tumor growth inhibition at 2 mg/kg, iv pretreated for 15 mins followed by 54 J/cm2 light irradiation for 10 mins and measured after 24 days; format: functional, organism-based
Method in brief: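 Female Balb/c nu/nu mice with subcutaneous HeLa tumors (5×10^6 cells) reaching 80–100 mm³ on day 7 were randomized, n = 5 per group. Mice received 2 mg/kg by tail vein, or saline for controls. After 15 min the tumor was irradiated once with 54 J/cm² (75 W halogen lamp, >590 nm filter, 90 mW/cm², 10 min), unanaesthetized. Calipers every other day; V = 0.5×L×W²; body weight tracked.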

Activity [1] [M⁻¹ cm⁻¹] | Activity [4] [nm] | Stabilty [5] | Stabilty [7] | Stabilty [8] | Stabilty [9] | Activity [10] [nm] | Stabilty [11] | Activity [12] [M⁻¹ cm⁻¹] | Activity [13] [M⁻¹ cm⁻¹] | Activity [14] [M⁻¹ cm⁻¹] | SMILES | IC50 at 3 h [2] [µM] | fold change (FC) [3] | fold change (FC) [6] | IC50 (SW480) [µM] | IC50 at 3 h [15] [µM] | IC50 (MCF7) [µM] | fold change (FC) [16] | IC50 at 3 h [17] [µM] | IC50 (HeLa [20]) [µM] | also measured
34000 | 723 | Unstable | Stable | Unstable | Stable | 679 | Stable | 59300 | 59300 | 74000 | COc1ccc(C2=[N+]3C(=Nc4c(-c5ccccc5)c(I)c(-c5ccc(OC)cc5)n4[B-]3(F)F)C(c3ccccc3)=C2I)cc1 | > 50 | 0.66 | 2.2 | 1.3 | > 50 | 0.66 | 7 | > 50 | 0.59 | Stabilty [18]: Unstable; Activity [19]: 59300 M⁻¹ cm⁻¹
34000 | 720 | Unstable | Stable | Unstable | Stable | 679 | Stable | 59300 | 59300 | 76000 | COc1ccc(C2=[N+]3C(=Nc4c(-c5ccccc5)c(Br)c(-c5ccc(OC)cc5)n4[B-]3(F)F)C(c3ccccc3)=C2I)cc1 | > 50 | 0.65 | 2.3 | 0.53 | > 50 | 0.42 | 6.8 | > 50 | 0.31 | Stabilty [18]: Unstable; Activity [19]: 59300 M⁻¹ cm⁻¹
34000 | 720 | Unstable | Stable | Unstable | Stable | 679 | Stable | 59300 | 59300 | 77000 | COc1ccc(C2=[N+]3C(=Nc4c(-c5ccccc5)c(Br)c(-c5ccc(OC)cc5)n4[B-]3(F)F)C(c3ccccc3)=C2Br)cc1 | > 50 | 0.36 | 1.9 | 0.16 | > 50 | 0.15 | 4.5 | > 50 | 0.13 | Activity [21]: Non-Toxic; TGI (HeLa [22]): Active; Stabilty [18]: Unstable; Activity [19]: 59300 M⁻¹ cm⁻¹
– | – | – | – | – | – | – | – | – | – | – | C=Cc1c(C)c2cc3nc(c(CC(=O)O)c4[nH]c(cc5nc(cc1[nH]2)C(C)=C5CC)c(C)c4C(=O)O)[C@@H](CCC(=O)O)[C@@H]3C [CHLORIN E6] | > 50 | – | – | 3.1 | > 50 | 3.4 | – | > 50 | 1.92 | Activity [21]: Toxic; TGI (HeLa [22]): Active
